# This is a sample that favours compounds with a hit; in the whole collection about 1.7% have one here.
# APJ agonist = agonists of human apelin receptor APJ, primary screen, CHO-K1 cells, PathHunter beta-arrestin, luminescence. P35414. 0% DMSO wells, 100% apelin. activation, % at 20 µM. 330,000 compounds, 0.11% hits;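 active = activation more than six SD over the plate average, tested at 20 µM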;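 also: 0% = DMSO alone and 100% = apelin-13 at 10 nM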
#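 Test system – PathHunter CHO-K1 APJ (AGTRL-1) beta-arrestin reporter cells · Input – 1000 cells/well · Compound – single test compound dose, 20 µM final, 1% DMSO · Times – compound stimulation 90 min at 25 °C, detection 60 min · Technique – beta-gal luminescence · Read-out basis – APJ–arrestin association signal · Control set – negative DMSO alone, positive Apelin-13 at 10 nM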
# CXCR6 block = CXCR6 receptor inhibitors, primary screen, cell-based, beta-arrestin, luminescence, CHO-K1 PathHunter, 1536-well | C-X-C chemokine receptor type 6 (Homo sapiens), O00574 | inhibition, % at 20 µM | 360,000 compounds, 0.36% hits | AID 602244, 2012; in the data active = inhibition above about 34%, passing the limit was not always enough;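 also: antagonist mode with CXCL16 agonist at 10 nM final; 0% = 10 nM CXCL16 with DMSO and 100% = unstimulated wells without agonist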
# B2AR ag = beta2AR agonists driving receptor internalization, primary screen, cell-based, FAP fluorogen, flow cytometry; Beta-2 adrenergic receptor (Homo sapiens), P07550; Am2.2-beta2AR cells; response, % (no concentration beside the values); 340,000 compounds, 0.43% hits; AID 504454, 2011;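 active = response above a set limit, near 3 SD of response in nonfluorescent compounds, cut at about 42% in these data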
# CCR6 antagonist = CCR6 receptor antagonists, primary screen, cell-based, CHO-K1, luminescence, beta-arrestin, uHTS | CHO-K1 CCR6 PathHunter beta-arrestin, CCL20-stimulated | inhibition, % at 20 µM | 340,000 compounds, 0.49% hits;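 active = compounds whose inhibition of the agonist-driven luminescence signal at 20 µM reaches about 50%, limit read from the data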;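 also: cells stimulated with CCL20 at 14 nM final; plate controls were DMSO with CCL20 for no effect and DMSO without agonist for full effect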
# Target sequence (P51684 whole entry, looked up): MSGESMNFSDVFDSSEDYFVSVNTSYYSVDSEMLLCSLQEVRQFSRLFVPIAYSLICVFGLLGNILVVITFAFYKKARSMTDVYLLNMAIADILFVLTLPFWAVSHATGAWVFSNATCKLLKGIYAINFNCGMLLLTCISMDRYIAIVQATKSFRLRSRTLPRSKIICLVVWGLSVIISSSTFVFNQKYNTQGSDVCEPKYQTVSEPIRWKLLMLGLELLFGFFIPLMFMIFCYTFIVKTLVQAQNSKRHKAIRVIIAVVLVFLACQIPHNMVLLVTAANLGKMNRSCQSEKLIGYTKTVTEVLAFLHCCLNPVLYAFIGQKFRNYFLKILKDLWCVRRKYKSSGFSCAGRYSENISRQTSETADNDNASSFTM
# APJ antagonist = antagonists of human apelin receptor APJ, primary screen, CHO-K1 cells, beta-arrestin complementation, luminescence. P35414. 330,000 compounds, 0.32% hits. inhibition, % at 20 µM;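 active = inhibition above about 40% at 20 µM, limit read from the data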;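 also: cells challenged with 10 nM apelin-13 agonist together with compound; plate controls were apelin-13 plus DMSO wells for no effect and DMSO wells lacking apelin-13 for full effect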
# PfGluPho inh = PfG6PD enzyme inhibitors, primary screen, biochemical, fluorescence intensity, uHTS; glucose-6-phosphate dehydrogenase-6-phosphogluconolactonase (Plasmodium falciparum 3D7); PfGluPho enzyme, NADPH resazurin-diaphorase fluorescence; inhibition, % at 20 µM; 350,000 compounds, 0.78% hits; AID 504690, 2011;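 active = inhibition reaching at least a set limit at 20 µM in the primary screen, cut at about 59% in these data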;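 also: 0% = DMSO wells with substrate and 100% = DMSO wells lacking glucose-6-phosphate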
# PfG6PD confirm = PfG6PD inhibitors, hit retest, confirmation, biochemical, fluorescence intensity, single concentration; inhibition, % at 20 µM; 2,400 compounds, 34% hits; shares compounds with PfGluPho inh; recombinant PfGluPho, NADPH-diaphorase-resazurin fluorescence; AID 504753, 2011;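 active = inhibition of at least 50% at 20 µM in any single replicate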;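 also: 0% = DMSO with substrate and 100% = DMSO lacking glucose-6-phosphate substrate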
# Diaph ctr 10uM = diaphorase inhibitors and chemical oxidizers, confirmation, counter-screen for P. falciparum G6PD inhibitor project, biochemical, fluorescence intensity, 10 µM NADPH. shares compounds with PfGluPho inh. 820 compounds, 39% hits. inhibition, % at 20 µM. diaphorase-coupled resazurin reduction, NADPH 10 uM;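 active = average inhibition reaching 50% or more with the compound at 20 µM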;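 also: resorufin red fluorescence formed as diaphorase reduces resazurin using NADPH; 0% = DMSO with enzyme and 100% = DMSO without enzyme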
# Diaphorase 30uM = diaphorase inhibitors and chemical oxidizers, confirmation, counter-screen for P. falciparum G6PD inhibitor project, biochemical, fluorescence intensity, 30 µM NADPH; 820 compounds, 29% hits; Diaphorase/resazurin coupled assay, resorufin fluorescence; inhibition, % at 20 µM; shares compounds with PfGluPho inh;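 active = inhibition averaging 50% or more, tested at 20 µM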;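 also: 0% = DMSO with enzyme and 100% = DMSO wells lacking diaphorase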
# The depositor's hits bear a star; / = not tested or not shown.
SMILES,APJ agonist,CXCR6 block,B2AR ag,CCR6 antagonist,APJ antagonist,PfGluPho inh,PfG6PD confirm,Diaph ctr 10uM,Diaphorase 30uM
COc1ccc(C=NNc2ccc([N+](=O)[O-])cc2S(=O)(=O)Nc2ccccc2C(=O)O)cc1OC,-9,21,7,33,27,-15,/,/,/
O=C(Nc1ccccc1-c1ccccc1)c1ccccc1,-3,-4,4,6,10,2,/,/,/
O=C1NC[C@H](c2ccccc2)OC(=O)[C@@H](Cc2ccc(F)cc2)CC/C=C/C[C@H]1CC(=O)N(CCO)Cc1ccccc1,/,37,17,33,/,-5,/,/,/
CCOc1ccc2c(ccc(/C=C/c3cc(C)c4cccnc4c3O)[n+]2C)c1,/,27,106*,31,/,92*,40,/,/
Clc1nssc1=Nc1ccc(Br)cc1,/,1,5,15,/,79*,29,/,/
COC(=O)CCC(=O)OC1(C)C(=O)C=C2C=C(C3CC3)N(CCc3c[nH]c4ccccc34)C=C2C1=O (stereo unspecified),20,-27,-4,-6,-36,65*,38,/,/
Cc1ccc(N2CSC3=C(C#N)C(c4cccs4)CC(=O)N3C2)cc1 (stereo unspecified),-1,-4,6,10,4,70*,32,/,/
O=C(N/N=C/c1ccccc1O)NC12CC3CC(CC(C3)C1)C2,2,27,16,18,-32,-22,/,/,/
COC(=O)CCC(=O)OC1(C)C(=O)C=C2C=C(C3CC3)N(CCCOC(C)C)C=C2C1=O (stereo unspecified),21,-9,-1,-4,-62,68*,23,/,/
COc1cc(NS(=O)(=O)c2cc3[nH]c(=O)c(=O)[nH]c3cc2C)cc(OC)c1OC,-1,-4,-4,-6,4,63*,0,/,/
CN(CC(=O)Nc1ccc(F)c(F)c1F)C(=O)c1n[nH]c(=O)c2ccccc12,1,3,-4,3,-1,3,/,/,/
CCOC(=O)C1=C(C)N=c2s/c(=C\c3ccc(OCC(=O)O)cc3)c(=O)n2C1c1ccccc1 (stereo unspecified),-2,10,7,3,3,-13,/,/,/
Cc1cc(=O)oc2cc(OCC(=O)N3CCOCC3)ccc12,-5,-2,2,-21,-9,68*,28,/,/
Cc1ccc(-c2ccc(/C=C(\C#N)C(N)=S)n2C)cc1,-5,12,3,15,15,5,/,/,/
COc1cc(NCc2ccccc2)c2ncn(Cc3ccccc3)c2c1,-3,6,16,11,2,66*,50*,-11,-10
COc1cc2c(cc1OC)C(Cc1ccccc1[N+](=O)[O-])=NCC2,/,-17,0,-5,/,45,-25,/,/
CC(OC(=O)CCCNC(=O)c1ccc(Cl)cc1)C(=O)N(C)Cc1ccccc1 (stereo unspecified),0,2,1,7,16,-9,/,/,/
CN(C)c1cccc(NC(=O)C2(C)CC2(Cl)Cl)c1 (stereo unspecified),3,3,11,1,-12,10,/,/,/
CCCn1c(/C=C/c2ccccc2)nc2ccccc21,-6,8,4,23,7,59*,10,/,/
COc1ccc(CNC(=O)Cc2cn(C)c3ccccc23)c(OC)c1,-3,-4,-5,1,3,79*,55*,49,52*
Clc1ccc(Cl)c(-c2nn3c(COc4ccccc4)nnc3s2)c1,-6,4,-15,-4,37,60*,36,/,/
Cn1nc(-c2ccccn2)nc2c(=O)n(C)c(=O)nc1-2,12,7,74*,10,-32,113*,89*,98*,103*

# Screening results: PubChem BioAssay, several laboratories
